Compound activity from PubChem BioAssay.
Lmaj promast: inhibitors of Leishmania major promastigote growth; Leishmania major promastigotes, resazurin fluorescence viability; inhibition, % at 10 µM; 200,000 tested, 9% active; in the data active = inhibition above about 50%;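 note: promastigotes grown with compound for 44 hours at 28 °C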
PolyA inhibitor: inhibitors of polyadenylation in S. cerevisiae; S. cerevisiae SKY197-pL101 polyadenylation reporter, beta-gal luminescence; efflux-impaired pdr1/pdr3 knockout yeast; score 100 = 6 SD above DMSO; activity score, % at 12 µM; 300,000 tested, 0.02% active; AID 1875;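 active = lowest replicate activity score at least 50, where 100 means six control SD above control mean; inconclusive = lowest score under 50 but half or more replicates reach 50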;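 note: yeast exposed to compound for 9 h at 30 °C; higher score means more reporter readthrough which indicates perturbed polyadenylation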
Calb FLC: affects C. albicans growth with fluconazole | C. albicans CaCi-2 + fluconazole, Alamar Blue growth, 48 h | 300,000 tested, 0.57% active | growth inhibition, % (concentration not given with the values);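 active = growth inhibition above about 58% in most replicates, limit read from the data, passing the limit was not always enough; inconclusive = exactly half the replicates above a set limit; inactive = most replicates below a set limit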;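 note: all wells also contain fluconazole at 8 µg/ml as a sub-toxic cotreatment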
T cruzi inh: T. cruzi replication inhibition; T. cruzi beta-gal in NIH3T3, luminescence, 90 h; 300,000 tested, 1.4% active; inhibition, % (no concentration beside the values); AID 1885;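 active = mean inhibition across valid replicates above about 55%, limit read from the data; inconclusive = mean below that limit but half or more replicates reach it; inactive = mean below it, under half of replicates reach it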;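 note: signal also drops with host cell toxicity which is not excluded here; higher percent means less beta-gal luminescence so fewer parasites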
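Read-out: Parasite load inhibition, % | Test system: Mouse NIH/3T3 fibroblasts infected with β-gal-expressing T. cruzi Tulahuen C4 | Amount: 5,000 cells/well | Medium: DMEM, 2% fetal bovine serum | Signal: GalScreen β-gal luminescence, detergent lysis, 60 min | Timing: 3 h attach, ≥90 h co-culture | Also added: Tulahuen C4 trypomastigotes, 5000/well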
NALP1 yeast inh: inhibitors of NALP1 inflammasome in yeast; S. cerevisiae NALP1/ASC/caspase-1 growth, X-gal OD620, 72 h; inhibition, % at 10 µM; 280,000 tested, 0.61% active; AID 2071; in the data active = inhibition mostly above about 24%, no sharp cut-off; inactive = mostly below about 32%
NALP3 yeast inh: NALP3 inhibition in yeast; Yeast reconstituted NLRP3/ASC/caspase-1, beta-gal luminescence, 24 h; inhibition, % at 10 µM; 330,000 tested, 0.39% active;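 active = inhibition of 50% or more; inactive = inhibition below 50%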
Hits are given with their value; . = inactive; ? = inconclusive; / = no result given. Only a selection was taken, and hits are over-represented in it overall.

SMILES | Lmaj promast | PolyA inhibitor | Calb FLC | T cruzi inh | NALP1 yeast inh | NALP3 yeast inh
Cn1ncc(Cl)c1C(=O)N1CCN(c2ccc(F)cc2)CC1 | / | . | / | . | . | .
COc1ccc(C2(CNC(=O)c3cc([N+](=O)[O-])cc([N+](=O)[O-])c3)CCCC2)cc1OC | 100 | . | . | . | . | .
O=C(N/C(=C/C=C/c1ccccc1)C(=O)N1CCCCC1)c1ccc([N+](=O)[O-])cc1 | 61 | . | . | . | . | .
CC1(C)Cc2nc3oc4c(SCC(N)=O)ncnc4c3cc2CO1 | / | . | . | . | / | .
CCCCNC1=CC(=O)C(=O)c2ccccc21 | 100 | . | ? | . | . | .
c1ccc2cc(CN3CCOCC3)ccc2c1 | 54 | . | . | . | / | .
O=C(Nc1ccc(F)cc1)C(c1ccccc1)N1CCN(S(=O)(=O)c2ccc3ccccc3c2)CC1 (configuration not stated) | . | . | ? | . | . | .
CCOC(=O)c1cnc2ccc(C)cc2c1Sc1ccccc1C(=O)OC | . | . | . | 61.4 | . | .
CN1CCN(c2ccc(S(=O)(=O)N3CCCCC3)cc2NC(=O)CSCc2ccccc2)CC1 | / | . | . | 67 | . | .
Cc1cc(NS(=O)(=O)c2ccc(NC(=O)C(F)(F)F)cc2)nc(C)n1 | / | . | . | . | . | .
Cc1ccc(C(=O)NN2C(=O)C3C4c5ccccc5C(c5ccccc54)C3C2=O)cc1 (configuration not stated) | . | . | . | . | . | .
CC(NC(=O)CCCCCNC(=O)N1CCn2c1nc1ccccc12)c1ccccc1 (configuration not stated) | / | . | . | . | . | .
Cc1cccc(N2CCN(C(=O)/C=C/c3cccs3)CC2)c1C | . | . | . | . | . | .
Cc1ccc(C)c(NC(=O)CCCCCCCCCCC2COCCO2)c1 (configuration not stated) | . | . | . | . | . | .
S=C(NCc1ccccc1)NCc1cccc(Cl)c1 | / | / | . | / | . | .
COC(=O)c1ccccc1NC(=S)N1CCC(N2CCCCC2)CC1 | 73.3 | . | . | . | . | .
N#CC1(CCCN2CCCCC2)c2ccccc2CCc2ccccc21 | / | . | . | . | / | .
COc1ccc2c(c1)-c1c(ssc1=S)C(C)(C)N2 | . | . | . | . | . | .
COCCCN(C(=O)CCOc1ccccc1C)c1c(N)n(Cc2ccccc2)c(=O)[nH]c1=O | / | . | . | . | / | .
COc1cc(/C=N/NC(=O)C(Cc2c[nH]c3ccccc23)NC(=O)OCC(C)C)cc([N+](=O)[O-])c1O (configuration not stated) | . | . | . | . | . | .
CC1=C(C(=O)N2CCCC(N3CCN(c4cccc(C(F)(F)F)c4)CC3)C2)OCCO1 (configuration not stated) | / | . | . | . | . | .
CCOC(=O)C1=C(N)Oc2cc(O)ccc2C1c1cccnc1 (configuration not stated) | 92 | . | . | . | . | .
CN(Cc1ccccc1)C(=O)C1CCN(S(=O)(=O)c2cccc3nonc23)CC1 | / | . | . | . | . | .
O=C(Cn1c(-c2ccccc2)c[n+]2ccsc12)c1ccc([N+](=O)[O-])cc1 | . | . | . | 75 | . | .
CN(C)CCNc1ncnc2c1cnn2-c1ccc(Cl)cc1 | 98 | . | . | . | . | .
SMILES | Lmaj promast | PolyA inhibitor | Calb FLC | T cruzi inh | NALP1 yeast inh | NALP3 yeast inh
O=C(Nc1ncccc1O)c1cccc(S(=O)(=O)N2CCc3ccccc32)c1 | . | . | . | . | 34.0 | .
COc1cccc(/C=N/NC(=O)c2nc(-c3ccccc3)cc(-c3ccccc3)n2)c1O | 100 | . | 114 | . | . | .
Cn1c(C(=O)OC(C(=O)NC(C)(C)C)c2cccnc2)cc2sccc21 (configuration not stated) | 95 | . | . | 64 | . | .
C/C=C\C=C\C(=O)Nc1cccc(C2=NOC3(C2)C[C@@H](C(N)=O)N(C(=O)C(c2ccccc2)c2ccccc2)C3)c1 (some centres not stated) | / | . | . | . | . | .
CCNC(=O)NC(=O)C(C)OC(=O)[C@H](C)NS(=O)(=O)c1c(C)c(C)cc(C)c1C (some centres not stated) | / | . | . | . | / | .
O=Cc1c(OCc2ccccc2)ccc2ccccc12 | 82 | . | . | . | . | .
CCOC(=O)CN1C(=O)S/C(=C/c2ccc(O)c([N+](=O)[O-])c2)C1=O | 51.8 | . | . | . | . | .
CN(C)S(=O)(=O)Nc1ccc(NS(=O)(=O)N(C)C)c(S(=O)(=O)c2ccccc2)c1 | . | . | . | . | 27 | .
CN(C)CC#CCC(O)(c1ccccc1)c1ccccc1 | / | . | . | . | . | .
Cc1ccc2nc(-c3ccncc3)c(NC3CCCCC3)n2c1 | 65 | . | . | 60 | . | .
CC1Cc2ccccc2N1C(=O)CSc1nnc2n1C(C)(C)Cc1ccccc1-2 (configuration not stated) | 52 | . | . | . | . | .
COC(=O)c1ccc2c(=O)[nH]c(COC(=O)CCC(=O)c3ccc(Cl)cc3)nc2c1 | / | . | / | . | / | .
O=C(COc1ccc(Br)cc1)NCc1ccccn1 | . | . | . | . | . | .
O=[N+]([O-])c1nn(-c2ccc3c(c2)OCCO3)n(O)c1=NCc1ccccc1Cl | 81.7 | . | . | . | . | .
CCn1c2ccccc2c2cc(NC(=O)CSc3nccc(=O)[nH]3)ccc21 | 89.6 | . | . | . | . | .
CCCCN(C)Cc1c(C)[nH]c2c(ccc3ccccc32)c1=O | / | . | / | . | . | .
CN1C[C@@H]2C[C@@H](C3=Cc4cc(Cl)ccc4OC3)N3CCC[C@@]23C1=O | . | . | . | . | . | .
COc1ccc(-c2cc(=O)oc3c(C)c(OC(C)C(C)=O)ccc23)cc1 (configuration not stated) | / | . | . | . | . | .
COc1ccc(CCNC(=O)C(=O)NCC2OCCN2S(=O)(=O)c2ccccc2)cc1 (configuration not stated) | / | . | . | . | . | .
COc1ccccc1NC(=O)C(C)OC(=O)CCC1CCCCC1 (configuration not stated) | / | . | . | . | . | .
CCCCNCCOCCOc1ccc(C)cc1[N+](=O)[O-] | 91 | . | . | . | . | .
c1ccc2c(c1)OCC(CNc1ncnc3sccc13)O2 (configuration not stated) | . | . | 79.7 | . | . | /
O=C(CN1CCN(c2ncccn2)CC1)N1CCN(C(c2ccccc2)c2ccccc2)CC1 | 98 | / | / | / | / | /
CCCCN(CC)CCNC(=O)c1ccc2c(Cl)c3c(nc2c1)CCC3 | / | . | . | . | . | .
O=S(=O)(c1ccc(NC(=S)N/N=C/c2c3ccccc3cc3ccccc23)cc1)N1CCOCC1 | 95 | / | / | . | . | .
CC1CC(C)CN(CC(O)COc2ccc3c(c2)CCC3)C1 (configuration not stated) | 89 | . | . | . | . | .
COc1ccc(N(Cc2ccco2)C(=O)c2ccccc2F)cc1OC | 59 | . | . | . | . | .
COc1ccc(OCCN2C(=O)NC3(CCc4ccccc4C3)C2=O)cc1 (configuration not stated) | . | . | . | . | . | .
